From ChEMBL document CHEMBL3244069, “Synthesis and biological activities of arginine-vasopressin analogues designed from a conformation-activity approach” (1979)
The source made the active and inactive calls. The rule behind the calls is not given here. Bridge positions count the residues as written; N and C are the ends. Square brackets hold non-standard residues; d marks the D form. Peptide text beside a SMILES is read from it. ΔPro = O=C(O)[C@@H]1C=CCN1; Mpa = O=C(O)CCS

Columns and labels:
[1] = system: Rattus norvegicus; assay: Induction in blood pressure in rat after single intravenous bolus injection; type: functional
How it was run: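 Pressor assay in anesthetized male rats following the U.S. Pharmacopeia procedure. Specific activity obtained by the Schild four-point design against the U.S.P. posterior pituitary reference standard; results in units/mg on anhydrous peptide weight.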

[2] = system: Rattus norvegicus; assay: Antidiuretic effect in Brattleboro rat assessed as maximal depressions of urine flow after single intravenous bolus injection; type: functional
[3] = system: Gallus gallus; assay: Reduction in vasomotor depression in chicken after single intravenous bolus injection; type: functional
How it was run: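 Avian vasodepressor assay in conscious chickens (Coon method per U.S. Pharmacopeia, modified by Munsick et al.). Four-point Schild design against the U.S.P. posterior pituitary reference standard; results in units/mg on anhydrous weight.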

[4] = organism: Rattus norvegicus; assay: Induction in uterus contraction in isolated rat uterine horns in vitro
[5] = system: Rattus norvegicus; assay: Increase in urine osmolality in Sprague-Dawley rat measured per liter at 1.6 x 10^-12 mol, single intravenous bolus injection (reference value: 200 mosm)
[6] = system: Rattus norvegicus; assay: Decrease in glomerular filtration rate in Sprague-Dawley rat at 1.6 x 10^-11 mol, single intravenous bolus injection; type: functional, organism-based; conditions: in the assay text read “1.6 x 10^-12 mol” for “1.6 x 10^-11 mol”
How it was run: (§1)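 Renal clearance in six male Sprague-Dawley rats, 250–275 g, under Inactin (10 mg/100 g ip), hydrated to 8% body weight with 2% ethanol/0.5% glucose. Infusion of 3% inulin, 1% mannitol, 0.6% NaCl, 2% alcohol at about 10 mL/h; 60 min equilibration; body temperature 37 °C. Urine volume determined gravimetrically, GFR from inulin (anthrone method), Na/K by flame photometry.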

[7] = system: Rattus norvegicus; assay: Induction in blood pressure in rat at 1.6 x 10^-12 mol, single intravenous bolus injection; type: functional, organism-based
How it was run: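 Hydrated, Inactin-anesthetized male Sprague-Dawley rats with carotid artery cannulated; arterial pressure recorded on a physiograph after a single intravenous bolus of 1.6×10^-12 mol (21 microunits).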

[8] = system: Rattus norvegicus; assay: Reduction in urine flow in Sprague-Dawley rat at 1.6 x 10^-11 mol, single intravenous bolus injection; type: functional, organism-based; conditions: in the assay text read “1.6 x 10^-12 mol” for “1.6 x 10^-11 mol”; how it was run: as §1
[9] = system: Rattus norvegicus; assay: Reduction in fractional excretion of sodium in Sprague-Dawley rat at 1.6 x 10^-11 mol, single intravenous bolus injection; type: functional, organism-based; conditions: in the assay text read “1.6 x 10^-12 mol” for “1.6 x 10^-11 mol”; how it was run: as §1
[10] = system: Rattus norvegicus; assay: Decrease in glomerular filtration rate in Sprague-Dawley rat at 1.6 x 10^-12 mol, single intravenous bolus injection
[11] = system: Rattus norvegicus; assay: Reduction in fractional excretion of sodium in Sprague-Dawley rat at 4.2 x 10^-11 mol, single intravenous bolus injection; type: functional, organism-based
How it was run: (§2)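 Six male Sprague-Dawley rats (250–275 g), Inactin 10 mg/100 g i.p., hydrated to 8% body weight; carotid, jugular and bladder cannulated, 37 °C. Inulin/mannitol/NaCl infusion (300 mosm) ~10 mL/h, 60 min equilibration. Blood pressure from the carotid; urine volume weighed, four postinjection samples; GFR from inulin (anthrone); sodium by flame photometry.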

[12] = system: Rattus norvegicus; assay: Increase in urine osmolality in Sprague-Dawley rat measured per liter at 4.2 x 10^-11 mol, single intravenous bolus injection (reference value: 200 mosm); type: functional
[13] = system: Rattus norvegicus; assay: Reduction in urine flow in Sprague-Dawley rat at 4.2 x 10^-11 mol, single intravenous bolus injection; type: functional, organism-based; how it was run: as §2
[14] = system: Rattus norvegicus; assay: Induction in blood pressure in rat at 4.2 x 10^-11 mol, single intravenous bolus injection; type: functional, organism-based; how it was run: as §2

Structure (SMILES)	Activity [1] [U/mg]	Activity [2] [U/mg]	Activity [3] [U/mg]	Activity [4] [U/mg]	Activity [5] [milliosmole]	inhibition [6]	Activity [7]	inhibition [8]	inhibition [9]	inhibition [10]	inhibition [11]	Activity [12] [milliosmole]	inhibition [13]	Activity [14]
N=C(N)NCCC[C@H](NC(=O)[C@@H]1C=CCN1C(=O)[C@@H]1CSSCCC(=O)N[C@@H](Cc2ccc(O)cc2)C(=O)N[C@@H](Cc2ccccc2)C(=O)N[C@@H](CCC(N)=O)C(=O)N[C@@H](CC(N)=O)C(=O)N1)C(=O)NCC(N)=O	240	4134	345	69										
N=C(N)NCCC[C@H](NC(=O)[C@@H]1CCCN1C(=O)[C@@H]1CSSCCC(=O)N[C@@H](Cc2ccccc2)C(=O)N[C@@H](Cc2ccccc2)C(=O)N[C@@H](CCC(N)=O)C(=O)N[C@@H](CC(N)=O)C(=O)N1)C(=O)NCC(N)=O ([Mpa]FFQNCPRG-NH2; disulfide 1-6)	29	810	<1	0.3										
N=C(N)NCCC[C@H](NC(=O)[C@@H]1C=CCN1C(=O)[C@@H]1CSSCCC(=O)N[C@@H](Cc2ccccc2)C(=O)N[C@@H](Cc2ccccc2)C(=O)N[C@@H](CCC(N)=O)C(=O)N[C@@H](CC(N)=O)C(=O)N1)C(=O)NCC(N)=O ([Mpa]FFQNC[ΔPro]RG-NH2; disulfide 1-6)		13000	2.9	6	700	Active	inactive	Active	Active					
N=C(N)NCCCC(NC(=O)[C@@H]1CCCN1C(=O)[C@@H]1CSSCCC(=O)N[C@@H](Cc2ccc(O)cc2)C(=O)N[C@@H](Cc2ccccc2)C(=O)N[C@@H](CCC(N)=O)C(=O)N[C@@H](CC(N)=O)C(=O)N1)C(=O)NCC(N)=O (single isomer, unassigned) [DESMOPRESSIN]	395	1400	160	29										
N=C(N)NCCC[C@H](NC(=O)[C@@H]1CCCN1C(=O)[C@@H]1CSSC[C@H](N)C(=O)N[C@@H](Cc2ccc(O)cc2)C(=O)N[C@@H](Cc2ccccc2)C(=O)N[C@@H](CCC(N)=O)C(=O)N[C@@H](CC(N)=O)C(=O)N1)C(=O)NCC(N)=O [VASOPRESSIN]	487	503	100	12						Active	Active	700	Active	Active
